# Results: paper PMC12124217 (RSC Medicinal Chemistry, 2025)
# Experiments:
# MDA-MB-468 (EGFR+) cells = experiment: MTT cell viability assay; assay type: cell-based; settings: neat CD, up to concentrations as high as 100 μM
# How it was run: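 MDA-MB-468 cells were treated with test compound alone or as cyclodextrin complexes, then read out by MTT. Complex stocks were made by shake-flask and passed through a 0.45 μm filter. […] Values are the mean of 10 replicates ± standard deviation.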
# [1] = Phase-solubility study of tcyDTDO with BCD; assay type: physicochemical; settings: BCD with saturated tcyDTDO, 25.0 °C
# [2] = cited from earlier work
# [3] = advertised; ref Millipore Sigma; cited from earlier work
Compound,Effect on cell viability (MDA-MB-468 (EGFR+) cells),Highest achievable concentration of CD in solution [1] [mM],"Cavity volume, literature [2] [Å^3]",Solubility in water [3]
"OC[C@H]1O[C@@H]2O[C@H]3[C@H](O)[C@@H](O)[C@@H](O[C@H]4[C@H](O)[C@@H](O)[C@@H](O[C@H]5[C@H](O)[C@@H](O)[C@@H](O[C@H]6[C@H](O)[C@@H](O)[C@@H](O[C@H]7[C@H](O)[C@@H](O)[C@@H](O[C@H]8[C@H](O)[C@@H](O)[C@@H](O[C@H]1[C@H](O)[C@H]2O)O[C@@H]8CO)O[C@@H]7CO)O[C@@H]6CO)O[C@@H]5CO)O[C@@H]4CO)O[C@@H]3CO [BCD, beta-cyclodextrin]",did not have any significant adverse effect on cell viability,4.43,262,–
"CC(O)COC[C@H]1O[C@@H]2O[C@H]3[C@H](O)[C@@H](O)[C@@H](O[C@H]4[C@H](O)[C@@H](O)[C@@H](O[C@H]5[C@H](O)[C@@H](O)[C@@H](O[C@H]6[C@H](O)[C@@H](O)[C@@H](O[C@H]7[C@H](O)[C@@H](O)[C@@H](O[C@H]8[C@H](O)[C@@H](O)[C@@H](O[C@H]1[C@H](O)[C@H]2O)O[C@@H]8COCC(C)O)O[C@@H]7COCC(C)O)O[C@@H]6COCC(C)O)O[C@@H]5COCC(C)O)O[C@@H]4COCC(C)O)O[C@@H]3COCC(C)O (stereo partly drawn) [HPB, 2-hydroxypropyl-beta-cyclodextrin]",did not have any significant adverse effect on cell viability,–,–,roughly 45 g per 100 mL
